Results reported in ChEMBL document CHEMBL1158756, “Hassallidin A, a glycosylated lipopeptide with antifungal activity from the cyanobacterium Hassallia sp” (2005).
Converted amounts (≈) assume the structure as drawn. The source made the active and inactive calls. The rule behind the calls is not given here. Positions of bridges follow the written chain, without caps; N, C: chain ends. Non-standard residues stand in square brackets, D forms with d. Residues, ends and D or L forms follow the SMILES beside them. *: point of attachment. X2 = OC[C@H]1O[C@@H](*)[C@@H](O)[C@@H](O)[C@@H]1O; NMeT = CN[C@H](C(=O)O)[C@@H](C)O; X1 = CCCCCCCCCCCC(O)C(O)C(=O)*; Dhb = C/C=C(\N)C(=O)O

How the values were obtained:
[1] = test system: Nakaseomyces glabratus; experiment: Antifungal activity against Candida glabrata at 10 ug by disk diffusion assay; type: functional, organism-based
How it was run: (§1)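 Disk diffusion on malt agar plates; each disk carried 10 µg in 30 µL of 50% MeOH.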

[2] = test system: Candida albicans; experiment: Antifungal activity against Candida albicans at 10 ug by disk diffusion assay; type: functional, organism-based; how it was run: as §1
[3] = test system: Ustilago maydis; experiment: Antifungal activity against Ustilago maydis at 10 ug by disk diffusion assay; type: functional, organism-based; conditions: Mycosarcoma maydis; how it was run: as §1
[4] = test system: Penicillium sp.; experiment: Antifungal activity against Penicillium sp. at 10 ug by disk diffusion assay; type: functional, organism-based; how it was run: as §1
[5] = test system: Aspergillus niger; experiment: Antifungal activity against Aspergillus niger at 10 ug by disk diffusion assay; type: functional, organism-based; how it was run: as §1
[6] = test system: Escherichia coli; experiment: Antimicrobial activity against Escherichia coli at 10 ug by disk diffusion assay; type: functional, organism-based
How it was run: (§2)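 Disk diffusion on LB-agar plates; each disk carried 10 µg in 30 µL of 50% MeOH.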

[7] = test system: Fusarium sambucinum; experiment: Antifungal activity against Fusarium sambucinum at 10 ug by disk diffusion assay; type: functional, organism-based; how it was run: as §1
[8] = test system: Bacillus subtilis; experiment: Antimicrobial activity against Bacillus subtilis at 10 ug by disk diffusion assay; type: functional, organism-based; how it was run: as §2
[9] = test system: Candida albicans; experiment: Antifungal activity against Candida albicans after 24 hrs; type: functional
How it was run: (§3)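 Broth microdilution in RPMI-1640; each well held 240 µL medium, 10 µL inoculum (prepared per NCCLS guidelines) and 50 µL of test solution in 50% MeOH. The test solution was a 2-fold series from a 92 µg/mL stock, 4.6 down to 0.14 µg per 50 µL. A drug-free well served as control. Incubation at 35 °C, 24 h for C. albicans and 48 h for A. fumigatus. Growth was read as OD595. MIC was the highest dilution well free from growth. Run in triplicate.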

[10] = test system: Aspergillus fumigatus; experiment: Antifungal activity against Aspergillus fumigatus after 48 hrs; type: functional; how it was run: as §3
[11] = test system: Streptomyces; experiment: Antimicrobial activity against Streptomyces versicolor at 10 ug by disk diffusion assay; type: functional, organism-based; how it was run: as §2
[12] = test system: Aspergillus fumigatus; experiment: Antifungal activity against Aspergillus fumigatus at 10 ug by disk diffusion assay; type: functional, organism-based; how it was run: as §1

Compound: C/C=C1\NC(=O)[C@H](Cc2ccc(O)cc2)NC(=O)[C@H]([C@@H](C)O)NC(=O)[C@@H](NC(=O)[C@@H](NC(=O)C(O)C(O)CCCCCCCCCCC)[C@@H](C)O)[C@@H](C)OC(=O)[C@H](CCC(N)=O)NC(=O)[C@H]([C@@H](C)O[C@@H]2O[C@H](CO)[C@@H](O)[C@H](O)[C@@H]2O)N(C)C(=O)CNC(=O)[C@H](CCC(N)=O)NC1=O (some centres not stated) [HASSALLIDIN A] (X1-TTTY[Dhb]QG[NMeT](X2)Q; ester 2-C)
- Activity [1]: Active
- Activity [2]: Active
- Activity [3]: Active
- Activity [4]: Active
- Activity [5]: Active
- Activity [6]: inactive
- Activity [7]: Active
- Activity [8]: inactive
- MIC [9]: 4.8 µg/mL (≈ 3.47 µM)
- MIC [10]: 4.8 µg/mL (≈ 3.47 µM)
- Activity [11]: inactive
- Activity [12]: Active
